# From PubChem BioAssay AID463132 (The Scripps Research Institute Molecular Screening Center, 2010)
# Molecular target: Protein phosphatase methylesterase 1 (Homo sapiens) (UniProt Q9Y570)
# Assay: in situ PME-1 inhibition – HeLa cells, western blot, powder samples, late-stage follow-up (AID 463132)
# Conditions: demethylated PP2A western blot, 1 h, at 0.5 µM, active compounds read high
# Summary of the method: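 Test system: HeLa cells with endogenous PME-1 acting on PP2A; medium: FCS-supplemented medium; doses: single compound dose of 0.5 µM; timing: compound exposure of cells for 1 h at 37 °C; measured by: HRP-antibody immunoblot, chemiluminescence; read-out basis: percent inhibition of demethylated PP2A band density versus controls; control set: high DMSO cells, low empty blot region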
# Sequence of Protein phosphatase methylesterase 1 (Homo sapiens) (Q9Y570 whole entry, looked up): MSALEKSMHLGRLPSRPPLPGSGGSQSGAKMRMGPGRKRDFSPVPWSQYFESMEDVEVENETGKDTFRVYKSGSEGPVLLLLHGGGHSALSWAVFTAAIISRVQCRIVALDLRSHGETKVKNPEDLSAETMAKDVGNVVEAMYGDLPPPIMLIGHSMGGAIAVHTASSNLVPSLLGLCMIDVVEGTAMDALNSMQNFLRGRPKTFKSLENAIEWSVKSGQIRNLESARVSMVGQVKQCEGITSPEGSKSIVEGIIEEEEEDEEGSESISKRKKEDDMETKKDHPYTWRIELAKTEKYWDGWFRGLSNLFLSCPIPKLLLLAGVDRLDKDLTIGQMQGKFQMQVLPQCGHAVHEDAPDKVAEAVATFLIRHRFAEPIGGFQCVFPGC
row,inhibition [%],SMILES
1,85,COC(=O)N1C(=O)[C@](c2ccccc2)(C2CCCCC2)N1C(=O)OC
2,85,COC(=O)N1C(=O)[C@](c2ccccc2)(C2CCCC2)N1C(=O)OC
